Data set [1] can be described thus: Brain concentration after 2 hours at 10mg/kg ip dose (10mg/ml suspension in 10%DMSO/10%Tween80). To be noted: mouse, read-out: Conc_brain. The class given is ADME, organism-based. An outline of the steps: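 Mice given a single 10mg/kg i.p. dose as a 10mg/ml suspension in 10/10/80 DMSO/Tween80/water. Brain levels (μM) measured at 2h and 8h post injection, with plasma sampled at 1, 2, 4 and 8h. Mean ± s.e.m., n=3.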

Data set [2] is described as follows: Toxicity in CL57BL6 mice after 7 days treatment at 100 mg/kg b.i.d in hematology screen. The data set is classed as organism-based, C57BL/6. Also on record: dose 100 mg/kg. To be noted: mouse, in vivo, 168 h. An outline of the steps: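 Vehicle-controlled C57Bl6 mice dosed chronically at 100 mg/kg b.i.d. for 7 days. Complete blood count: WBC, neutrophil, lymphocyte, monocyte, eosinophil and basophil counts and percentages; RBC, Hb, HCT, MCV, MCH, MCHC, RDW, platelet count and MPV. Mean ± s.e.m., n=6.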

The target in data set [3] is T1, Nuclear receptor subfamily 1 group D member 1 (Homo sapiens, UniProt P20393).
T1 sequence (P20393 whole entry): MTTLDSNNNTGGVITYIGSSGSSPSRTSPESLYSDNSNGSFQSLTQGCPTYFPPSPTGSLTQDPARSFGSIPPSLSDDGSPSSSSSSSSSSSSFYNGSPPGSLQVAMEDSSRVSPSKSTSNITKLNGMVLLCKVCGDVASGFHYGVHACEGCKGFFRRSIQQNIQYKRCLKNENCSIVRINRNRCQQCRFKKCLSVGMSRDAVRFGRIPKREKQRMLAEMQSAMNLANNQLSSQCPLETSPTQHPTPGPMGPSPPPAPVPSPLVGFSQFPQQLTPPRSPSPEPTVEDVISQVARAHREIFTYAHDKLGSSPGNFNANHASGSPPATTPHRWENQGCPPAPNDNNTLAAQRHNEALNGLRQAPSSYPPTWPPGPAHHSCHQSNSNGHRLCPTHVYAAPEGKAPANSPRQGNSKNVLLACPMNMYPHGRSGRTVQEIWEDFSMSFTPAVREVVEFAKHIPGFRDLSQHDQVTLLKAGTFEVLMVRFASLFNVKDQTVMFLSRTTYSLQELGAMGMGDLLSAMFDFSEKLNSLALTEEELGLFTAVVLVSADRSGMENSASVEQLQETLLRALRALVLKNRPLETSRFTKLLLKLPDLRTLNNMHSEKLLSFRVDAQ
Nature of the data set: REV-ERB-alpha mediated transcriptional suppression at Bmal1 promoter in HEK293 cell reporter assay. The class given is functional, cell-based.

Data set [4] in a line: Decrease in Srebf1 gene expression. The class given is functional. To be noted: Mus musculus, Liver.
Data set [5] has as its target T1, Nuclear receptor subfamily 1 group D member 1. Nature of the data set: Increased REV-ERB-alpha LBD dependent repressor activity in HEK293 cell reporter assay. The class given is cell-based. To be noted: read-out: IC50.
The nature of data set [6]: Decrease in wheel-running behavior in mice in constant darkness. The data set is classed as functional. To be noted: Mus musculus.
Data set [7] in a line: Plasma concentration after 2 hours at 10mg/kg ip dose (10mg/ml suspension in 10%DMSO/10%Tween80). As to conditions: mouse, read-out: Conc_plasma. The class given is ADME, organism-based. In a few lines:
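Mice received a single 10 mg/kg i.p. dose as a 10 mg/ml suspension in DMSO/Tween80/water (10/10/80). Plasma was sampled at 1, 2, 4 and 8 h post-injection and drug concentration reported in μM. Mean ± s.e.m., n=3.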

For another data set, the system named is Fibroblast. As to the kind of experiment: Inhibition of circadian oscillations in fibroblasts from Per2-luc transgenic mice. As to conditions: Mus musculus. The class given is functional, cell-based. An outline of the steps: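 Fibroblasts (MEFs) were isolated from Per2^luc transgenic mice and treated with 5 μM compound. Circadian oscillation amplitude was followed by continuous bioluminescence recording in two independent experiments.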

In data set [8] the test system is Mus musculus. As to the kind of experiment: Change in plasma triglycerides in diet-induced obese mice over 30 days at 100 mg/kg ip. The data set is classed as functional, organism-based. To be noted: C57BL/6. Also on record: dose 100 mg/kg.
The test system of data set [9] is Mus musculus. As to the kind of experiment: Change in plasma leptin in diet-induced obese mice over 30 days at 100 mg/kg ip. The class given is functional, organism-based. Also on record: dose 100 mg/kg. To be noted: C57BL/6.
In data set [10] the test system is Mus musculus. Nature of the data set: Change in plasma NEFA (non-esterified fatty acids) in diet-induced obese mice over 30 days at 100 mg/kg ip. The class given is functional, organism-based. Also on record: dose 100 mg/kg. To be noted: C57BL/6.
The subject of data set [11] is Mus musculus. As to the kind of experiment: Change in total plasma cholesterol in diet-induced obese mice over 30 days at 100 mg/kg ip. The data set is classed as functional, organism-based. Also on record: dose 100 mg/kg. As to conditions: C57BL/6.
In data set [12] the test system is Mus musculus. As to the kind of experiment: Change in plasma insulin in diet-induced obese mice over 30 days at 100 mg/kg ip. The data set is classed as functional, organism-based. To be noted: C57BL/6. Also on record: dose 100 mg/kg.
In data set [13] the test system is Mus musculus. Nature of the data set: Change in plasma glucose in diet-induced obese mice over 30 days at 100 mg/kg ip. The class given is functional, organism-based. Also on record: dose 100 mg/kg. To be noted: C57BL/6.
Data set [14] deals with Mus musculus. Nature of the data set: Change in plasma IL-6 in diet-induced obese mice over 30 days at 100 mg/kg ip. As to conditions: C57BL/6. The class given is functional, organism-based. Also on record: dose 100 mg/kg.

Activity calls are given as the source filed them. No cut-off for these calls is given here.

Here are results for 2 molecules from ChEMBL document CHEMBL1961794, “Regulation of circadian behaviour and metabolism by synthetic REV-ERB agonists” (Nature, 2012).

For `CCCCCNC(=O)N1CCC(CN(Cc2ccc(Cl)cc2)Cc2ccc([N+](=O)[O-])s2)C1` (stereo not given) [SR9011], the values for the concentration at 2 h in data set [1] and in data set [7] were 240 nM and 530 nM, respectively. The Toxicity entry in data set [2] is “Not Toxic”. Further, the results for the IC50 in [3] and in data set [5] were 620 nM (agonist) and 790 nM (agonist), respectively. Further, the ED50 worked out at 67 mg/kg in [4] and 56 mg/kg in [6]. Further, in the data set with Fibroblast, the Reduced_circadian_oscillation result was “Active”.

`CCOC(=O)N1CCC(CN(Cc2ccc(Cl)cc2)Cc2ccc([N+](=O)[O-])s2)C1` (stereo not given) [SR9009]: the Plasma triglyceride with Mus musculus [8] is -12%. Also, the Plasma leptin in the data set with Mus musculus [9] was -80%. Also, the Plasma NEFA in the data set on Mus musculus [10] was -23%. The Plasma cholesterol in the data set with Mus musculus [11] is -47%. The Plasma insulin in the data set on Mus musculus [12] was -35%. In addition, the Plasma glucose in the data set with Mus musculus [13] is -19%. Further, the Plasma IL-6 in the data set on Mus musculus [14] was -72%.
